Compounds with a hit are over-represented: about 1.5% of the library has one in this group of screens.
Statin myotox sup: suppression of simvastatin myotoxicity; AID 602340; 0.78% of 330,000 active; rescue of ATP level, % at 7.49 µM; C2C12 myotubes + simvastatin, ATP luminescence, 48 h; scaled: DMSO 0, geranylgeraniol control 100;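 active means mean ATP rescue above about 67%, or every replicate alone reaching that limit, limit read from the data, passing the limit was not always enough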;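 further: myotubes were challenged with 10 µM simvastatin during compound exposure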
Cneo AK release: Cryptococcus neoformans lysis via adenylate kinase release | C. neoformans lysis, adenylate kinase release luminescence, 4 h; normalised: neutral wells 0, clomiphene wells 100 | lysis activity, % at 15 µM | 0.2% of 360,000 active | AID 651654;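 active means mean lysis activity across replicates of at least 80%, whatever share of replicates individually reach that level; inactive means mean lysis activity below 80%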
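Assay system: Cryptococcus neoformans yeast cells / Dosing: single-point compound dose / Timing: 4 h at 37 °C static, read 1 h later / Measured by: luminescence of released adenylate kinase using an AK detection reagent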
Mot1-301 SUMO: SUMOylation pathway inhibition by Mot1-301 growth rescue; growth rescue, % at 18.8 µM; S. cerevisiae Mot1-301 growth rescue, ATP luminescence, 38.5C; percent above DMSO median, 100 means doubled; 1% of 320,000 active;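 active means every valid replicate shows activation above 250% relative to neutral control wells; inactive means the rest, any valid replicate at or below 250%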;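 further: OY570 slx delta 5 strain wells were the positive control but not used for scaling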
Numbers without * were called inactive; . = no result shown; ! = a repeat was not active.

SMILES	Statin myotox sup	Cneo AK release	Mot1-301 SUMO
O=C(COC(=O)c1ccccc1NC(=O)c1ccco1)Nc1ncc(Cl)cc1Cl	94*	-2	0
Cc1ccc(CN2CCN(/N=C/c3ccc(C(F)(F)F)cc3)CC2)c(C)c1	1	-2	326*
O=C(Nc1cccnc1)Nc1cccc(F)c1	-2	-2	-4
COc1ccccc1Cn1c(/C=C/c2ccccc2)nc2ccccc21	.	.	408*
CN1CCN(C(=O)C[C@@H]2CC[C@@H]3[C@H](COC[C@@H](O)CN3C(=O)Cc3ccccc3)O2)CC1	-2	0	.
COc1ccc(CN(C)C[C@@H]2Oc3c(NC(=O)Nc4cccc5ccccc45)cccc3C(=O)N([C@@H](C)CO)C[C@@H]2C)cc1	23	114*	.
COc1ccccc1C#Cc1ccc([C@H]2[C@H](CO)N3CCCCN(S(C)(=O)=O)C[C@@H]23)cc1	21	0	.
O=C(NCC1CCCCC1)[C@H]1[C@H](CO)[C@H]2Cn3c(ccc(C4=CCCCC4)c3=O)[C@@H]1N2	-8	2	.
CO[C@H]1CN(C)C(=O)c2cc(NC(C)=O)ccc2OC[C@H](C)N(Cc2cccc(F)c2)C[C@@H]1C	-2	87*	.
CC1=NN(c2nc(-c3ccc(C)cc3)cs2)C(=O)C1N=Nc1ccc(C(N)=O)cc1 (centres undefined)	.	.	441*
Cc1cc(NC(=O)COC(=O)c2oc3c(ccc4ccccc43)c2C)no1	5	0	7
CO[C@H]1CN(C)C(=O)c2cc(NC(C)=O)ccc2OC[C@@H](C)N(C(=O)c2ccncc2)C[C@H]1C	-2	38	.
COc1ccc(CCC(=O)Nc2ccc3c(c2)OCCO3)cc1	6	-1	-3
C[C@@H]1CN([C@H](C)CO)C(=O)c2cc(N(C)C)ccc2O[C@@H](C)CCCCO[C@H]1CN(C)S(=O)(=O)c1ccccc1	55	-4	.
CCCNC(=O)N1[C@@H](CO)[C@@H](c2ccc(-c3ccccc3)cc2)[C@@H]1CNC(C)=O	-11	88*	.
CCOc1ccc(Nc2nc(Cc3nnc(SCC(N)=O)o3)cs2)cc1	-25	-4	6
CN(C)c1ccc(C2CNC(c3ccc(Cl)c([N+](=O)[O-])c3)c3[nH]c4ccccc4c32)cc1 (centres undefined)	3	-3	-8
COc1ccc(S(=O)(=O)NCCC(=O)NCc2ccccc2)cc1	126*	1	9
O=C(CSc1nnc(SCc2ccc(Cl)cc2)s1)N1CCOCC1	2	-4	-13
C[C@H](CO)N1C[C@H](C)[C@H](CN(C)Cc2ccc3c(c2)OCO3)OCCCC[C@H](C)Oc2ccc(NS(C)(=O)=O)cc2C1=O	-22	53	.
CN1CCN(C(=O)C[C@@H]2C[C@@H]3c4cc(NC(=O)Nc5ccc(C(F)(F)F)cc5)ccc4O[C@@H]3[C@H](CO)O2)CC1	7	12	.
CC(C)NC(=O)N(C)C[C@@H]1Oc2ncc(C#CC3CC3)cc2C(=O)N([C@H](C)CO)C[C@@H]1C	17	1	.
C[C@H](O)C#Cc1cnc2c(c1)C(=O)N([C@H](C)CO)C[C@H](C)[C@@H](CN(C)CC1CCCCC1)O2	17	1	.
COc1ccc(CC(=O)Nc2cc(C)on2)cc1	137*	-1	17
CCCNC(=O)N1C[C@H](O)COC[C@H]2O[C@H](CC(=O)NCc3ccc(Cl)c(Cl)c3)CC[C@@H]21	-11	2	.
SMILES	Statin myotox sup	Cneo AK release	Mot1-301 SUMO
COc1ccc(-c2nnc(SCC(=O)Nc3cccc(Cl)c3)o2)cc1	-20	-2	-4
Cc1ccc(NC(=O)CC2COc3ccccc3O2)cc1 (centres undefined)	113*	0	.
CCc1ccc(S(=O)(=O)Nc2ccc(-c3nc4cccnc4s3)cc2)s1	3	0	9
C[C@@H]1CN([C@@H](C)CO)S(=O)(=O)c2ccc(C#Cc3ccccn3)cc2O[C@H]1CN(C)C(=O)C1CC1	2	3	.
C[C@@H]1CCCCO[C@@H](CN(C)C(=O)CCCN(C)C)[C@H](C)CN([C@H](C)CO)C(=O)c2cc(NC(=O)C3CCCCC3)ccc2O1	.	3	.
COc1ccc(CN2CCN(c3ccccn3)CC2)cc1OCc1ccccc1	14	0	-13
Cc1ccc(S(=O)(=O)N(C)C[C@H]2Oc3ncc(C#CC4(O)CCCC4)cc3C(=O)N([C@@H](C)CO)C[C@H]2C)cc1	-25	0	.
Cc1cccc(OCC(=O)Nc2cc(C)c(C)cc2O)c1	11	0	5
CC(C)NC(=O)Nc1ccc2c(c1)CC(=O)N([C@H](C)CO)C[C@H](C)[C@@H](CN(C)Cc1ccc(C(=O)Nc3ccccc3N)cc1)O2	7	.	.
CCN(CC)C(=O)c1[nH]cnc1C(=O)N[C@@H](CC(C)C)C(=O)OC(C)(C)C	-4	4	-20
O=S(=O)(N[C@H]1CC[C@@H](CCn2cc(-c3cccnc3)nn2)O[C@H]1CO)c1ccc(F)cc1	5	0	.
O=C(NCc1ccccc1)c1ccc(C2SCC(=O)N2Cc2ccccc2)cc1 (centres undefined)	79*	.	-1
Cc1ccc(N2N=C(C(=O)O)CCC2=O)cc1Cl	124*	-1	116
O=C(NCCCN1CCN(c2ccccc2F)CC1)C1CC(=O)N(C2CCCC2)C1 (centres undefined)	125*	3	0
O=C(Nc1ccccc1Br)C1CCN(C(=O)Cc2ccccc2)CC1	.	6	352
CN1CCN(c2oc(-c3ccco3)nc2S(=O)(=O)c2ccccc2)CC1	20	-1	233
COc1ccc(CNC(=O)C[C@H]2C=C[C@H](NC(=O)c3ccc4c(c3)OCO4)[C@@H](CO)O2)cc1	-4	-5	.
Cn1nnnc1SCCOc1ccc(C#N)cc1	116*	1	-30
C[C@@H]1CN([C@@H](C)CO)S(=O)(=O)c2ccc(C#C[C@@H](C)O)cc2O[C@H]1CN(C)Cc1ccncc1	-27	-1	.
CCOC(=O)C1CCN(C(=O)COc2ccc(S(=O)(=O)N3CCOCC3)cc2)CC1	-4	7	14
C[C@@H]1CCCCO[C@@H](CN(C)Cc2ccc3c(c2)OCO3)[C@@H](C)CN([C@H](C)CO)C(=O)c2cc(NS(=O)(=O)c3ccc(F)cc3)ccc2O1	.	113*	.
CC(=O)NC[C@H]1[C@@H](c2ccc(-c3ccccc3F)cc2)[C@@H](CO)N1C(C)=O	0	5	.
CCC(=O)Nc1ccc2c(c1)C(=O)N(C)C[C@@H](OC)[C@H](C)CN[C@@H](C)CO2	0	102*	.
Cc1ccc(NC2c3ncccc3C(=O)N2C2CCCCC2)cc1 (centres undefined)	.	.	10
CCCNC(=O)Nc1ccc2c(c1)C(=O)N(C)C[C@@H](OC)[C@@H](C)CN(C(=O)CC)[C@H](C)CO2	0	91*	.
Cc1noc(C)c1NC(=O)Nc1ccc2c(c1)C(=O)N([C@@H](C)CO)C[C@H](C)[C@H](CN(C)S(=O)(=O)c1ccc(F)cc1)OCCCC[C@@H](C)O2	.	2	.
COCC(=O)N1CC[C@H]2[C@H](CO)Nc3ccc(-c4cccc(C(=O)N(C)C)c4)cc3[C@H]21	-7	-3	.
CCc1c(C)sc(NC(=O)c2ccco2)c1C(=O)N1CCCCC1	116*	-1	-16
CCOC(=O)C(=O)/C(=C\N(C)C)c1onc(-c2ccccc2Cl)c1C(=O)OC	.	.	-16
COc1ccc(CC(=O)Nc2cccc(-c3nnc(-c4ccco4)o3)c2)cc1	.	-1	151

Compound activity from PubChem BioAssay.
